Assay results reported in ChEMBL document CHEMBL1133742, “17beta-O-Aminoalkyloximes of 5beta-androstane-3beta,14beta-diol with digitalis-like activity: synthesis, cardiotonic activity, structure-activity relationships, and molecular modeling of the Na(+),K(+)-ATPase receptor” (J Med Chem, 2000).

Key:
[1] = In vitro maximum inotropic effect on contractile force of an electrically driven guinea pig left atrium.; format: functional, Cavia porcellus, Cardiac atrium
Method in brief: (§1)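 Isolated guinea pig atria in solution bubbled with 95% O2/5% CO2, field-stimulated by platinum electrodes at 1 Hz (1 ms square pulses, twice threshold voltage). After 60 min equilibration, cumulative concentrations added, each held until maximal response or arrhythmia.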

[2] = Percent increase in force of contraction in vitro determined using electrically driven guinea pig left atrium.; format: functional; conditions: Cavia porcellus, Cardiac atrium; method in brief: as §1
[3] = organism: Cavia porcellus; assay: Concentration producing 50% of the maximal increase in the force of contraction in isolated guinea pig left atrium; format: functional; conditions: Cardiac atrium; method in brief: as §1
[4] = target: Sodium/potassium-transporting ATPase subunit alpha-1 (Canis lupus familiaris, UniProt P50997); assay: In vitro inhibitory concentration against dog kidney Na+,K+-ATPase
Method in brief: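 Na+,K+-ATPase isolated and purified from dog kidney. Inhibition measured as percent hydrolysis of 32P-ATP with versus without compound. Single-concentration entries report percent inhibition at the stated concentration. Compounds tested within 1–4 h of dissolution.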

[5] = target: Sodium/potassium-transporting ATPase; assay: In vitro inhibitory concentration against dog kidney Na+/K+ ATPase; format: protein-complex assay, Canis lupus familiaris
Method in brief: (§2)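 Na+,K+-ATPase isolated and purified from dog kidney. Inhibition measured as percent hydrolysis of 32P-ATP with versus without compound. […] Single-concentration entries report percent inhibition at the stated concentration. Compounds tested within 1–4 h of dissolution.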

[6] = Compound at 100 uM was tested in vitro for the inhibition of dog kidney Na+/K+ ATPase; conditions: Canis lupus familiaris, target entry is the homologue from another species; method in brief: as §2

| SMILES | Concentration giving maximal inotropic effect [1] [µM] | Emax [2] [%] | EC50 [3] [µM] | IC50 [4] [µM] | IC50 [5] [µM] | inhibition [6] [%] |
| --- | --- | --- | --- | --- | --- | --- |
| C[C@]12CC[C@H](O)C[C@H]1CC[C@@H]1[C@@H]2CC[C@]2(C)[C@@H](C=O)CC[C@]12O | 300 | 79 | 11 | 25 | – | – |
| CO/N=C/C=C/[C@H]1CC[C@]2(O)[C@@H]3CC[C@@H]4C[C@@H](O)CC[C@]4(C)[C@H]3CC[C@]12C | – | – | – | – | 4 | – |
| C[C@]12CC[C@H](O)C[C@H]1CC[C@@H]1[C@@H]2CC[C@]2(C)[C@@H](/C=C/C=N/OCCN)CC[C@]12O | 0.3 | 155 | 0.05 | – | 0.02 | – |
| C[C@]12CC[C@H](O)C[C@H]1CC[C@@H]1[C@@H]2CC[C@]2(C)[C@@H](/C=N/OCC(=O)O)CC[C@]12O | – | – | – | – | > 100 | 0 |
| CONC[C@H]1CC[C@]2(O)[C@@H]3CC[C@@H]4C[C@@H](O)CC[C@]4(C)[C@H]3CC[C@]12C | – | – | – | – | 79 | – |
| CN(C)CCCCO/N=C/[C@H]1CC[C@]2(O)[C@@H]3CC[C@@H]4C[C@@H](O)CC[C@]4(C)[C@H]3CC[C@]12C | – | 214 | 4.7 | – | 2 | – |
| C[C@]12CC[C@H](O)C[C@H]1CC[C@@H]1[C@@H]2CC[C@]2(C)[C@@H](/C=C/C=C/CCN)CC[C@]12O | – | 98 | 0.38 | – | 0.08 | – |
| C[C@]12CC[C@H](O)C[C@H]1CC[C@@H]1[C@@H]2CC[C@]2(C)[C@@H](/C=C/C=C/CCCN)CC[C@]12O | 0.1 | 73 | 0.035 | 0.32 | – | – |
| C[C@]12CC[C@H](O)C[C@H]1CC[C@@H]1[C@@H]2CC[C@]2(C)/C(=N/OCCN)CC[C@]12O | – | – | – | – | > 100 | – |
| C[C@]12CC[C@H](O)C[C@H]1CC[C@@H]1[C@@H]2CC[C@]2(C)[C@@H](CC/C=N\OCCN)CC[C@]12O | – | 70 | 1.1 | – | 0.08 | – |
| C[C@]12CC[C@H](O)C[C@H]1CC[C@@H]1[C@@H]2CC[C@]2(C)/C(=C/C=N\OCCN)CC[C@]12O | 100 | 136 | 18 | – | 2 | – |
| C[C@]12CC[C@H](O)C[C@H]1CC[C@@H]1[C@@H]2CC[C@]2(C)[C@@H](/C=C/C=N/OCCO)CC[C@]12O | 300 | 179 | 39 | – | 6.3 | – |
| CC(/C=N/OCCN(C)C)=C\[C@H]1CC[C@]2(O)[C@@H]3CC[C@@H]4C[C@@H](O)CC[C@]4(C)[C@H]3CC[C@]12C.O=C(O)/C=C/C(=O)O | 0.3 | 146 | 0.07 | – | 0.06 | – |
| C[C@]12CC[C@H](O)C[C@H]1CC[C@@H]1[C@@H]2CC[C@]2(C)[C@@H](/C=C/C=O)CC[C@]12O | – | 45 | 4 | 0.25 | – | – |
| C[C@]12CC[C@H](O)C[C@H]1CC[C@@H]1[C@@H]2CC[C@]2(C)[C@@H](C3=CC(=O)OC3)CC[C@]12O [DIGITOXIGENIN] | 3 | 200 | 0.57 | – | – | – |
| CC(/C=N/OCCCCN)=C\[C@H]1CC[C@]2(O)[C@@H]3CC[C@@H]4C[C@@H](O)CC[C@]4(C)[C@H]3CC[C@]12C | – | 106 | 4 | – | 1.26 | – |
| CN(C)CCCCO/N=C1\CC[C@]2(O)[C@@H]3CC[C@@H]4C[C@@H](O)CC[C@]4(C)[C@H]3CC[C@]12C | – | – | – | – | > 100 | – |
| C[C@]12CC[C@H](O)C[C@H]1CC[C@@H]1[C@@H]2CC[C@]2(C)[C@@H](CCCCCCCN)CC[C@]12O | 100 | 43 | – | 1.25 | – | – |
| CONC/C=C/[C@H]1CC[C@]2(O)[C@@H]3CC[C@@H]4C[C@@H](O)CC[C@]4(C)[C@H]3CC[C@]12C | – | – | – | – | 40 | – |
| CN(C)CCCO/N=C/C=C1\CC[C@]2(O)[C@@H]3CC[C@@H]4C[C@@H](O)CC[C@]4(C)[C@H]3CC[C@]12C | – | – | – | – | 160 | – |

| SMILES | Concentration giving maximal inotropic effect [1] [µM] | Emax [2] [%] | EC50 [3] [µM] | IC50 [4] [µM] | IC50 [5] [µM] | inhibition [6] [%] |
| --- | --- | --- | --- | --- | --- | --- |
| CN(C)CCO/N=C/[C@H]1CC[C@]2(O)[C@@H]3CC[C@@H]4C[C@@H](O)CC[C@]4(C)[C@H]3CC[C@]12C | – | 39 | – | – | 1 | – |
| CN(C)CCCO/N=C1\CC[C@]2(O)[C@@H]3CC[C@@H]4C[C@@H](O)CC[C@]4(C)[C@H]3CC[C@]12C | – | – | – | – | > 100 | – |
| CN(C)CCO/N=C/C=C/C=C/[C@H]1CC[C@]2(O)[C@@H]3CC[C@@H]4C[C@@H](O)CC[C@]4(C)[C@H]3CC[C@]12C.O=C(O)C(=O)O | 100 | 145 | 20 | 6.3 | – | – |
| C[C@]12CC[C@H](O)C[C@H]1CC[C@@H]1[C@@H]2CC[C@]2(C)[C@@H](/C=C/C=N\OCC(=O)O)CC[C@]12O | – | – | – | – | > 100 | 40 |
| CN(C)CCO/N=C\C=C1/CC[C@]2(O)[C@@H]3CC[C@@H]4C[C@@H](O)CC[C@]4(C)[C@H]3CC[C@]12C | – | – | – | – | 12.5 | – |
| CN(C)CCO/N=C/C[C@H]1CC[C@]2(O)[C@@H]3CC[C@@H]4C[C@@H](O)CC[C@]4(C)[C@H]3CC[C@]12C | – | 73 | 1.8 | – | 0.63 | – |
| C[C@]12CC[C@H](O)C[C@H]1CC[C@@H]1[C@@H]2CC[C@]2(C)[C@@H](CNOCCN)CC[C@]12O.Cl.Cl | 100 | 135 | 8 | – | 1.58 | – |
| CO/N=C/C(C)=C/[C@H]1CC[C@]2(O)[C@@H]3CC[C@@H]4C[C@@H](O)CC[C@]4(C)[C@H]3CC[C@]12C | – | – | – | – | 10 | – |
| C[C@]12CC[C@H](O)C[C@H]1CC[C@@H]1[C@@H]2CC[C@]2(C)[C@@H](CNOCCCN)CC[C@]12O | – | 237 | 3.9 | – | 0.4 | – |
| CN(C)CCO/N=C1\CC[C@]2(O)[C@@H]3CC[C@@H]4C[C@@H](O)CC[C@]4(C)[C@H]3CC[C@]12C | – | – | – | – | > 100 | – |
| CCCO/N=C/C=C/[C@H]1CC[C@]2(O)[C@@H]3CC[C@@H]4C[C@@H](O)CC[C@]4(C)[C@H]3CC[C@]12C | – | – | – | – | 10 | – |
| CC(/C=N/OCCO)=C\[C@H]1CC[C@]2(O)[C@@H]3CC[C@@H]4C[C@@H](O)CC[C@]4(C)[C@H]3CC[C@]12C | 300 | 175 | 23 | – | 7.9 | – |
| C/C(C=O)=C\[C@H]1CC[C@]2(O)[C@@H]3CC[C@@H]4C[C@@H](O)CC[C@]4(C)[C@H]3CC[C@]12C | – | – | – | 1.58 | – | – |
| C[C@]12CC[C@H](O)C[C@H]1CC[C@@H]1[C@@H]2CC[C@]2(C)/C(=C/C=N\OCCCN)CC[C@]12O | – | – | – | – | > 100 | – |
| CN(C)CCONC[C@H]1CC[C@]2(O)[C@@H]3CC[C@@H]4C[C@@H](O)CC[C@]4(C)[C@H]3CC[C@]12C.Cl.Cl | 300 | 18 | – | – | 50 | – |
| C[C@]12CC[C@H](O)C[C@H]1CC[C@@H]1[C@@H]2CC[C@]2(C)[C@@H](/C=N/OCCN)CC[C@]12O | – | 145 | 0.62 | – | 0.16 | – |
| CN(C)CCCO/N=C/[C@H]1CC[C@]2(O)[C@@H]3CC[C@@H]4C[C@@H](O)CC[C@]4(C)[C@H]3CC[C@]12C | – | 235 | 1.3 | – | 0.25 | – |
| C[C@]12CC[C@H](O)C[C@H]1CC[C@@H]1[C@@H]2CC[C@]2(C)[C@@H](CCC=O)CC[C@]12O | – | – | – | 40 | – | – |
| CO/N=C/[C@H]1CC[C@]2(O)[C@@H]3CC[C@@H]4C[C@@H](O)CC[C@]4(C)[C@H]3CC[C@]12C | – | – | – | – | 32 | – |
| C[C@]12CC[C@H](O)C[C@H]1CC[C@@H]1[C@@H]2CC[C@]2(C)[C@@H](CCCNOCCN)CC[C@]12O | – | 71 | 12 | – | 1 | – |
